This sample holds only a part of the variants without activity.

Sequences and labels used below:
B1: tRNA (parent)
chain: GUUCCGUUGGCGUAAUGGUAACGCGUCUCCCUCCUAAGGAGAAGACUGCGGGUUCGAGUCCCGUACGGAACG

In the data set the parent is B1. Briefly: yeast fitness relative to wild type (ratio to wild type); higher = fitter; tRNA-Arg(CCU), competitive growth, 37 C, YPD. The method, boiled down:
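Gene amplicons from the start population and from each of six end populations were read by 100-nucleotide paired-end sequencing. Those end populations came from pooled Saccharomyces cerevisiae strains carrying tRNA-Arg(CCU) gene variants at the native locus, competed in YPD at 37°C for 24 hours. Fitness relative to wild type was worked out from changes in genotype frequencies. Genotypes needed ≥ 100 starting reads, and estimates < 0.5 were set to 0.5.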
With GUUCCGUUGGCGUAAUGGUAACGCGUCGCCCUCCUAAGGAGAAGACUGCGGGUUCCAGUCCCGUACGGAACG [U28G G56C], the yeast fitness is 0.655.
With GUUCCGUUGGCGUAAUGGUAACGCGUCUACCUCCUUAGGAGAAGACUGCCGGUUGGAGUCGCGUACGGAACG [C29A A36U G50C C55G C61G] the figure was at most 0.5.
With GUUCCGUUGGCGUAAUGGUAACGCGUCCCCCUCCUAAGGAGAAGACUGCGGGUUCGAGUCCCGUACGCAACG [U28C G68C], the yeast fitness was 0.884.
As for GUUCCGUUGGCGUAAUGGUAACGCGUCGCCCUCCUGAGGAGAAGGCUGCGGGUUCGAGUCCCGUACGGUACG [U28G A36G A45G A69U], the yeast fitness turned out to be 0.825.
With GUUCCGUUGGCGUAAUGGUAACGCGUCCCCCUCCUAAGGAGAAGACUGCGGGUUCGAGUCCCGUACCGAACG [U28C G67C] the figure was 0.845; with GUUCCGUUGGCGUAAUGGUAACGCGUCUACCUCCUAAGGUGAAGCAUGAGGGUUCGGGUCCCGUACGGAACG [C29A A40U A45C C46A C49A A57G], at most 0.5; with GUUCCGUUGGCGUAAUGGUAACGCGUCCCCCUCCUAAGGAGAAGACUGCGGGUGCGCGUCCUGUACGGAACG [U28C U54G A57C C62U], at most 0.5.
With GUUCCGUUGGCGUAAUGGUAACGCGUCGCCCUCCUAAGGACAAGACUGCGGGAUCGAGUCCCGUACGGAACG [U28G G41C U53A] the figure was at most 0.5; with GUUCCGUUGGCGUAAUGGUAACGCGUCGACCUCCUAAGGACAUGACUGCGGGUUCGAGUCCCGUACGGAACG [U28G C29A G41C A43U], at most 0.5.
With GUUCCGUUGGCGUAAUGGUAACGCGUCGCCCUCCUGAGGAGAAGACUGCGGGUUCGAGUCCCGUACGGAACG [U28G A36G] the figure was 0.712; with GUUCCGUUGGCGUAAUGGUAACGCGUCUACCUCCUAUGGAGAAGACUGCGGGUUCGAGUCCCGUUCGGAACG [C29A A37U A65U], at most 0.5; with GUUCCGUUGGCGUAAUGGUAACGCGUCCCCCUCCUAAGGAGAAGACUGCGGGUGCGAGUCCCGUACGGAUCG [U28C U54G A70U], at most 0.5.
As for GUUCCGUUGGCGUAAUGGUAACGCGUCCCCCUCCAAAGGAGAAGACUGCGGGUUCGAGUCCCGUACGGAACG [U28C U35A], the yeast fitness was 0.578.
Turning to GUUCCGUUGGCGUAAUGGUAACGCGUCGCCCUACUAAGGAGAAGCCUGCGGGUUCGAGUCCCGUACGGAACG [U28G C33A A45C], the yeast fitness was at most 0.5.
With GUUCCGUUGGCGUAAUGGUAACGCGUCCCCCUCCUAAGGAGAAGACUGCGGGUUCGAGUCCCGCACGGAACG [U28C U64C] the figure was 0.877; with GUUCCGUUGGCGUAAUGGUAACGCGUCGCCCUCCUAAGGAGAAGAGUGUGGGUUCGAGUCACGUACGGAACG [U28G C46G C49U C61A], at most 0.5.
With GUUCCGUUGGCGUAAUGGUAACGCGUCGCCUUCCUAAGGCGAAGACUGCGGGUUCGAGUCCCGUACGGAUCG [U28G C31U A40C A70U] the figure was at most 0.5; with GUUCCGUUGGCGUAAUGGUAACGCGUCGCCCUCCUAAGGAGAAGCCUGCGGGUUCGAGUCCCGUACGGAACG [U28G A45C], 0.655.
As for GUUCCGUUGGCGUAAUGGUAACGCGUCGACCUCCUAAGGACAUGACUGCGGGUUCGAGUCCCGUAGGGAACG [U28G C29A G41C A43U C66G], the yeast fitness stood at 0.595.
With GUUCCGUUGGCGUAAUGGUAACGCGUCCCCCUCCUAAGGAGAAGACUGCGGGUUCCAGUCCCGUACGGAACG [U28C G56C] the figure was 0.53; with GUUCCGUUGGCGUAAUGGUAACGCGUCGCCCUCCUAAGGAGAAGACUGCGGGUUCGAGACCCGUACGGACCG [U28G U59A A70C], at most 0.5; with GUUCCGUUGGCGUAAUGGUAACGCGUCGCCCUCCUAAGGAGAAGACUGCGGGUUCGUGCCCCGUACGGAACG [U28G A57U U59C], at most 0.5.
With GUUCCGUUGGCGUAAUGGUAACGCGUCGCCCUCCUAAGGAGAAGACUGCGGGUUCGCGUCCCGUACGGAACG [U28G A57C] the figure was 0.587.
With GUUCCGUUGGCGUAAUGGUAACGCGUCGCCCUGCUAAGGAGAAGACUGUGGGUUCGAGUCCCGUACGCUACG [U28G C33G C49U G68C A69U] the figure was at most 0.5.
On to GUUCCGUUGGCGUAAUGGUAACGCGUCGCCGUCCUAAGGAGAAGUGUGCGGGUUCGAAUCCCGUACGGAACG [U28G C31G A45U C46G G58A], for which the yeast fitness came out at 0.529.
With GUUCCGUUGGCGUAAUGGUAACGCGUCGGCCUCCUAAGGAAAAGACUGCGGGUUCGAGUCCCGUACGGAACG [U28G C29G G41A] the figure was at most 0.5; with GUUCCGUUGGCGUAAUGGUAACGCGUCGCGCUCCUAAGGCGUAGACUGCGGGUUCGAGUCCCGUACAGAACG [U28G C30G A40C A42U G67A], at most 0.5.
With GUUCCGUUGGCGUAAUGGUAACGCGUCUACCUCCUCAGGAGAAGACUGCGAGCUCGAGUCCCGCUCGGAACG [C29A A36C G51A U53C U64C A65U] the figure was at most 0.5; with GUUCCGUUGGCGUAAUGGUAACGCGUCGCCCUCCUGAGGAGAAGACUGCGGGUUCGAGUCCCGUUCGGAACG [U28G A36G A65U], at most 0.5; with GUUCCGUUGGCGUAAUGGUAACGCGUCGCUCUCCUAAGGAGAAGACUGCGGGUUCGAGUCCCGUACGGAACG [U28G C30U], 0.693.
With GUUCCGUUGGCGUAAUGGUAACGCGUCGCCCUCCUAAGGAGAAGAGUGCGGGUUCGAGUCUCGUACGGAACG [U28G C46G C61U] the figure was at most 0.5.
As to GUUCCGUUGGCGUAAUGGUAACGCGUCGCCCUCCUAAGGCGGAGACUGCGGGUUCGAGUCCCGUACGGCACG [U28G A40C A42G A69C], the yeast fitness was determined as 0.808.
As to GUUCCGUUGGCGUAAUGGUAACGCGUCGCCCUCACAAGGAGAAGACUGCGGGUUCGAGUCCCGUACGGAACG [U28G C34A U35C], the yeast fitness is at most 0.5.
With GUUCCGUUGGCGUAAUGGUAACGCGUCGCCCUGCUAAGGAGAAGACUGUGGGUUCGAGUCCCGUACGGAACG [U28G C33G C49U] the figure was at most 0.5; with GUUCCGUUGGCGUAAUGGUAACGCGUCUACCUCCUAGGGAGAAGACUGCGGGUUCGAGUCCCGUACGGAACG [C29A A37G], 0.545; with GUUCCGUUGGCGUAAUGGUAACGCGUCGCCCUCCUAAGGAGAAGGCUGCGCGUUCGAGUCCCGUACGGAGCG [U28G A45G G51C A70G], at most 0.5.
Take GUUCCGUUGGCGUAAUGGUAACGCGUCGCCCUCCUAAGGAGAAGAGUGUGGGUUCGAGUCCCGUACGGAACG [U28G C46G C49U]: the yeast fitness was at most 0.5.

Source of the values: the RNAGym collection of RNA variant scans (doi:10.1126/science.aae0568).
